According to ChEMBL document CHEMBL4033795, “Design, Synthesis, and Structure-Activity Relationship Study of 2-Oxo-3,4-dihydropyrimido[4,5- d]pyrimidines as New Colony Stimulating Factor 1 Receptor (CSF1R) Kinase Inhibitors” (J Med Chem, 2018):
pIC50: −log10 of the molar value.

Assays:
[1] = Half life in Sprague-Dawley rat at 25 mg/kg administered via oral gavage measured up to 72 hrs by LC/MS analysis; format: ADME, organism-based; details: in vivo
Procedure, shortened: (§1)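 Male Sprague-Dawley rats, 4–6 weeks old, acclimatised 1 week, were dosed iv at 5 mg/kg or by oral gavage at 25 mg/kg. Vehicle was 2% DMSO, 4% EtOH, 4% castor oil, 90% H2O. Blood was drawn by orbital sinus puncture from 2 min to 72 h into heparinized tubes. Plasma was assayed by LC/MS with propranolol as internal standard. Three animals per group.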

[2] = Oral bioavailability in Sprague-Dawley rat at 25 mg/kg administered via gavage measured up to 72 hrs by LC/MS analysis; format: ADME, organism-based; details: in vivo; procedure, shortened: as §1
[3] = molecular target: Receptor-type tyrosine-protein kinase FLT3 (Homo sapiens, UniProt P36888); assay: Inhibition of recombinant human His-tagged FLT3 (564 to 958 residues) expressed in baculovirus using poly (Glu,Tyr) as substrate after 2 hrs by PK-Light ATP assay
Chain of Receptor-type tyrosine-protein kinase FLT3 (P36888 whole entry, the tested form may be a part): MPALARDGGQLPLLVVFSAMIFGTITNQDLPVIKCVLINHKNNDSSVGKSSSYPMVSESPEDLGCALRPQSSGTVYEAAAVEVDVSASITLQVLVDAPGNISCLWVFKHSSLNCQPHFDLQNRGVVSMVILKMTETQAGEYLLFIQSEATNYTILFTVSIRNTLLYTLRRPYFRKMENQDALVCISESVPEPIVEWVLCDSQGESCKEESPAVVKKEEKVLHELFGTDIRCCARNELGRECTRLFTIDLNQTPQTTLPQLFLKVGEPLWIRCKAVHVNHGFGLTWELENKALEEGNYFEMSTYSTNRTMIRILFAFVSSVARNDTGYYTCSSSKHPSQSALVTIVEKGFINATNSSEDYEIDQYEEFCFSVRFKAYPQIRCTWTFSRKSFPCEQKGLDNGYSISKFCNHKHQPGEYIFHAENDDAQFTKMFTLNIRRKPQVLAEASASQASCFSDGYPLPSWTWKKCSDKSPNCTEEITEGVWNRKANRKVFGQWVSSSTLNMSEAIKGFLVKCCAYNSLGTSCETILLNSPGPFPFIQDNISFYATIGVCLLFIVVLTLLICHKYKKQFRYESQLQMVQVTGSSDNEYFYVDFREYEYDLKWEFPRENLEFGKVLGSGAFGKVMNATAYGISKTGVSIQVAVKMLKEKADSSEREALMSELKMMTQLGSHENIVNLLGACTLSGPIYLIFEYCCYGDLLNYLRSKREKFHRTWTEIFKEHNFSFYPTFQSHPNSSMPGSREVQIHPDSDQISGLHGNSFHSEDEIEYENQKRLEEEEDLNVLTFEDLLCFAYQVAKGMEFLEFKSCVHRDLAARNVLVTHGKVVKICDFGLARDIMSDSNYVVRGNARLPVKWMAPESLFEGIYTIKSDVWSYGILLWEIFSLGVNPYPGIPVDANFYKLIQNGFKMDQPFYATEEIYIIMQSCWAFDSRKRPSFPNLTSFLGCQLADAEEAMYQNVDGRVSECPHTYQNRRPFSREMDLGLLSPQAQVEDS

[4] = molecular target: Fibroblast growth factor receptor 4 (Homo sapiens, UniProt P22455); assay: Inhibition of cytoplasmic recombinant human His-tagged FGFR4 ([…] residues) expressed in baculovirus using tyr4 peptide as substrate after 1 hr by FRET-based Z'-Lyte assay
Chain of Fibroblast growth factor receptor 4 (P22455 whole entry): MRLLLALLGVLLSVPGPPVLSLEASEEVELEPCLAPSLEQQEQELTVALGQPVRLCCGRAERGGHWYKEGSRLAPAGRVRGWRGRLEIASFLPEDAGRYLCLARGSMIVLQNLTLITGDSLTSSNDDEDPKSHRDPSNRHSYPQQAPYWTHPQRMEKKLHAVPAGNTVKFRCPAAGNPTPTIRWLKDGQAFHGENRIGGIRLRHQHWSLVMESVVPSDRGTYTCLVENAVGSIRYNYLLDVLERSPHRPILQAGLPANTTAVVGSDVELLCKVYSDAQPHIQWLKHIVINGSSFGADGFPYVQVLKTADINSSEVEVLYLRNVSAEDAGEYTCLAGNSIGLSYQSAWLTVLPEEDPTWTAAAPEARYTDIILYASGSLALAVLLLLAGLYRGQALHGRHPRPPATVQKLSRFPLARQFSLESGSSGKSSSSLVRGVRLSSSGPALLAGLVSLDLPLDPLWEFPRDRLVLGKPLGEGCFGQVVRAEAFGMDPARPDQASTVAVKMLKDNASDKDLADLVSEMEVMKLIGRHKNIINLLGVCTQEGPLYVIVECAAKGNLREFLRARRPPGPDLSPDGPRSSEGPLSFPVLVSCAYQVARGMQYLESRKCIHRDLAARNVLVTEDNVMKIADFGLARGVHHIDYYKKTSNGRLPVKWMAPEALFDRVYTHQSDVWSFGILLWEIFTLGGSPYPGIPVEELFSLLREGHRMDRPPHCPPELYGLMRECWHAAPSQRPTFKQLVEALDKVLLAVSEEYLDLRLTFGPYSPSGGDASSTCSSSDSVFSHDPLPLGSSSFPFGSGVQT

RAW264.7 [5] = assay: Antimigratory activity against mouse RAW264.7 cells assessed as inhibition of human LNCaP-MDV-CM mediated macrophage migration at 2.5 uM after 24 hrs by crystal violet staining based transwell assay relative to control; format: functional; details: RAW264.7, 24 h
Procedure, shortened: (§2)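 RAW264.7 cells, (2−4) × 10^5, were placed serum-free in the upper insert of a transwell. The lower chamber held conditioned medium from LNCaP cells grown 48 h in 10% FBS RPMI 1640 with 10 μM MDV3100 or DMSO. Compound at 0.625–5.0 μM was added to the top chamber for 24 h at 37 °C. Migrated cells were fixed in methanol, stained with 0.25% crystal violet and counted in six random fields at 200×. Three independent experiments.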

RAW264.7 [6] = assay: Antimigratory activity against mouse RAW264.7 cells assessed as inhibition of human LNCaP-MDV-CM mediated macrophage migration at 5 uM after 24 hrs by crystal violet staining based transwell assay relative to control; format: functional; details: RAW264.7, 24 h; procedure, shortened: as §2
Homo sapiens = species: Homo sapiens; assay: Selectivity ratio of IC50 for recombinant human wild type GST-tagged EGFR cytoplasmic domain (668 to 1210 residues) expressed in baculovirus to IC50 for recombinant human His-tagged CSF1R cytoplasmic domain (538 to 910 residues) expressed in baculovirus
Procedure, shortened: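 Z′-Lyte FRET assay with CSF1R or EGFR and 2 μM Tyr4 peptide substrate in 1× kinase buffer. ATP was supplied as a 100 μM solution, a stock and not the final concentration. Compounds were 3-fold serially diluted in DMSO. Reaction ran 1 h at room temperature, followed by 1 h development and a stop reagent. Phospho-peptide, no-ATP and DMSO controls were included. IC50 by curve fitting; mean of at least three independent experiments.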

CCC(=O)N1CC[C@H](N2C(=O)N(c3cc(OC)ccc3Cl)Cc3cnc(Nc4ccc(N5CCN(C6COC6)CC5)c(C)c4)nc32)C1
half-life [1]: 1.08 h | bioavailability [2]: 44.4% | pIC50 [3]: 7.43 | pIC50 [4]: 6.78 | inhibition at 2.5 µM (RAW264.7 [5]): 60.6% | inhibition at 5 µM (RAW264.7 [6]): 90.7% | Ratio IC50 (Homo sapiens): 120
